Bioassay records from PubChem BioAssay.
Rows were chosen to be rich in hits. Some 12% of all compounds tested hit in one or more screens of this group.
Arbovirus inh = antivirals against arbovirus infection; arbovirus infection cell-based antiviral screen; inhibition, % at 10 µM; 0.37% of 200,000 active; in the data active = inhibition above about 30%
L major viab = inhibitors of Leishmania major promastigote growth | Leishmania major promastigotes, resazurin fluorescence viability | 9% of 200,000 active | inhibition, % at 10 µM | AID 1063;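 also: promastigotes grown with compound for 44 hours at 28 °C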
Wee1 stabilizer = inhibitors of human Wee1 degradation | P30291 | HeLa Luc-Wee1K328M stability, luciferase luminescence; 100% = proteasome inhibitor MG132 effect | reporter increase, % at 5 µM | 1.2% of 220,000 active;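 active = activation above the mean of all tested compounds plus 3 SD, set per screening run, cut at about 8.8% in these data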;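 also: cells exposed to compound for 20 h before luminescence read; 0% = DMSO alone and 100% = MG132 at 30 µM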
Target sequence (P30291 whole entry K328M): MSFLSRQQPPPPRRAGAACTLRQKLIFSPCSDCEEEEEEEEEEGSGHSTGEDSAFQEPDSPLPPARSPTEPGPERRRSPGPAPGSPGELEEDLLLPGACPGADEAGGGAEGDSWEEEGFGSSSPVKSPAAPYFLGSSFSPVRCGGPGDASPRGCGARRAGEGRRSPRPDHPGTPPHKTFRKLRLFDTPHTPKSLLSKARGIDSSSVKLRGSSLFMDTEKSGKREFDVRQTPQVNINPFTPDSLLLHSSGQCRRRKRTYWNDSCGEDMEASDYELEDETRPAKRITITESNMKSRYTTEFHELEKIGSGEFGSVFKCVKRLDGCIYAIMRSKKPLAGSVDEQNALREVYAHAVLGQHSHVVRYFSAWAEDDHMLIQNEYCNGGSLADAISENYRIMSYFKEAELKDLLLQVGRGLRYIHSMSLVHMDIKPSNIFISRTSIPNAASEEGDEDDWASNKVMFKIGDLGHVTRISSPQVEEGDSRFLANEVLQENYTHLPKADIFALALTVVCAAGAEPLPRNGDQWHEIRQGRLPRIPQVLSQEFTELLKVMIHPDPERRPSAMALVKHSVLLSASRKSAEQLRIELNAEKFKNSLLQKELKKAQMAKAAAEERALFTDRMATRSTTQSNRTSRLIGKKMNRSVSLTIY
PKD1 kinase inh = blocks activity of human protein kinase D1. AID 797. inhibition, % (test concentration not listed). PKD1 kinase fluorescence polarization assay. 0.056% of 200,000 active. Q15139
Rad51 HR inh = Rad51 (human) homologous recombination inhibition | Q06609 | hRad51 DNA strand exchange, fluorescence dequenching | inhibition, % at 10 µM | 0.085% of 200,000 active | AID 1385;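 active = inhibition above 40% at the single screening dose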;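 also: 0% = DMSO control wells and 100% = blanks with heterologous ssDNA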
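Test system – preformed human Rad51 ssDNA filaments · Reagent – Donor/quencher-labelled 47-bp dsDNA substrate · Incubation – 37 °C 15-min filament assembly, 30-min compound preincubation, 15-min exchange · Signal – FRET fluorescence dequenching, excitation 485 nm, emission 520 nm · Read-out – percent inhibition from fluorescence, normalised to plate control and blank means · Benchmarks – plate control and blank wells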
CHOP inh = blocks CHOP induction under ER stress. CHO-K1 CHOP-promoter luciferase, tunicamycin-induced, 15-18 h. inhibition, % at 10 µM. 3.8% of 220,000 active. AID 2732;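 active = compounds that reduced the stress-induced luciferase reporter signal by more than about 70% of percent inhibition, limit read from the data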;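 also: 0% = tunicamycin plus vehicle and 100% = wells without tunicamycin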
Starred values were filed as active, the others as inactive; · = no result given; ! = a repeat was not active. Rule as the data show it, unless noted: active = inhibition above about 50%; inactive = the rest.

SMILES	Arbovirus inh	L major viab	Wee1 stabilizer	PKD1 kinase inh	Rad51 HR inh	CHOP inh
Cc1cc(/C=N/n2cnnc2)c(C)n1-c1ccc(Cl)cc1	-4	28	-2	7	13	12
COCc1cc(C)nc(N/N=C/c2ccc(-c3cc(C(=O)O)ccc3Cl)o2)c1C#N	0	-5	-3	5	27	5
CC(C)COCc1ccc(O)c2ncccc12	-12	100*	0	0	·	64
Cc1onc(-c2ccccc2Cl)c1C(=O)Nc1ccc(CN2CCCC2)cc1	-4	99*	3	-4	2	-2
NC1=NC(=O)/C(=C\c2cc([N+](=O)[O-])ccc2Cl)S1	1	19	-2	2	0	-20
CCOc1c(N2CC(C)OC(C)C2)c(=O)c1=O (stereo unspecified)	·	·	9.4*	·	·	-20
COCC(=O)N1CCCC(C(=O)c2ccc(-c3ccccc3)c(F)c2)C1 (stereo unspecified)	1	0	3	5	·	-2
O=C1c2cccnc2C(Nc2ccc(Br)cc2Br)N1Cc1cccs1 (stereo unspecified)	-6	16	6	0	-2	41
N/C(=N\OCc1ccc([N+](=O)[O-])cc1)c1ccccn1	-4	-3	-4	-3	5	83*
CC1CCN(c2nc(CN3CCCCC3)nc3scc(-c4ccccc4)c23)CC1	-41	91*	4	6	-2	30
CCOC(=O)c1sc(=NC(=O)CCS(=O)(=O)c2ccccc2)n(C)c1C	11	-2	5	91*	-11	-1
Cc1ccc2nc(N3C(=O)C(O)=C(C(=O)c4ccc(C)o4)C3c3cccc(O)c3)sc2c1 (stereo unspecified)	76*	-16	-1	4	-12	-15
O=C(N/N=C/c1ccc([N+](=O)[O-])s1)c1ccccc1Br	-26	100*	2	0	3	15
CC1CN=C(N(C(=O)Nc2ccccc2)c2ccc(F)cc2)S1 (stereo unspecified)	-4	7	-2	13	-3	5
Cc1ccc(C(=O)N/C(=C/c2ccc(-c3ccc(Br)cc3)o2)C(=O)NC2CCS(=O)(=O)C2)cc1 (stereo unspecified)	4	69*	1	-14	2	65
CN(C)S(=O)(=O)c1ccc(NC(=O)Cc2ccc(S(=O)(=O)N3CCOCC3)s2)cc1	2	-3	-2	4	2	14
O=c1c2cccnc2[nH]c(=S)n1CCCN1CCN(c2ccccc2F)CC1	0	8	1	-5	·	89*
Oc1c(-c2cc(-c3ccco3)[nH]n2)ccc2ccccc12	16	28	5	8	-1	75*
Cc1cccc(OCC(O)Cn2c(=N)n(Cc3ccccc3)c3ccccc32)c1 (stereo unspecified)	·	·	0	·	-2	35
O=C(Cn1cnc2c(oc3ccccc32)c1=O)NCc1ccccc1	-2	-3	1	-3	6	-7
CS(=O)(=O)c1ccc(Sc2nc3ccccc3[nH]2)c([N+](=O)[O-])c1	-6	38	2	-5	-11	14
Cc1ccc(C(=O)NCCNc2ccc([N+](=O)[O-])cc2C(F)(F)F)cc1	3	81*	1	-2	-10	40
CC1(C)[C@H]2CC=C(CN3CCC(N4CCC(C(=O)N5CCCC5)CC4)CC3)[C@@H]1C2	-30	89*	-3	9	-1	10
C=CCN(C(=O)c1ccccn1)C(C(=O)NCc1ccccc1)c1ccccc1F (stereo unspecified)	3	25	-2	-1	1	-12
O=C(COc1ccc2c(c1)OCO2)Nc1ccccc1C(F)(F)F	1	0	6	-4	-3	-23
SMILES	Arbovirus inh	L major viab	Wee1 stabilizer	PKD1 kinase inh	Rad51 HR inh	CHOP inh
CCCNC(=O)c1ccccc1NC(=O)CN(c1ccccc1)S(=O)(=O)N(C)C	-4	-1	-3	-8	·	14
COc1ccccc1-c1c(-c2ccc(OCC(=O)NN)cc2O)n[nH]c1C(F)(F)F	-5	87*	3	-10	-5	-2
CCOc1ccccc1C(=O)N/N=C/c1cccc2cccnc12	-15	25	0	1	0	55
O=S(=O)(c1ccc(OCC(O)CN2CCCCC2)cc1)N1CCOCC1 (stereo unspecified)	0	15	2	-7	6	33
CC1=CSC2=NC(=O)/C(=C\c3cccn3-c3ccccc3)C(=N)N12	-3	88*	-2	-14	-14	-7
Cc1ccc2c(c1)c1c(n2CC(O)CNC(CO)(CO)CO)CCCC1 (stereo unspecified)	7	-2	1	-5	8	11
O=C(NCc1ccccn1)c1cccc(NS(=O)(=O)c2cccc(F)c2)c1	0	-4	1	-5	-1	10
O=C(COC(=O)c1ccc([N+](=O)[O-])s1)NC(c1ccccc1)c1ccccc1	-2	67*	0	-13	6	19
Cc1cc(C)cc(N/C(N)=N/c2nc(C)cc(C)n2)c1	-4	85*	0	-7	3	17
OC(COCc1cccs1)CN1CCN(c2cccc(C(F)(F)F)c2)CC1 (stereo unspecified)	-14	84*	0	-9	9	25
COC(=O)CCC(=O)Nc1cccc([N+](=O)[O-])c1	24	17	-1	-8	-2	-14
Cc1nc2nc(SCC(=O)O)nn2c(C)c1Cc1ccccc1Cl	-1	-3	-1	9	13	5
COc1ccc(C(=O)/C(=C/O)N=Nc2ccc(F)cc2)cc1	7	61*	6	-1	-18	53
Cc1cc(Br)ccc1SCC(=O)OCC(=O)NC1CC1	7	-11	10*	0	-5	8
C/C(CCN1CCc2nc(-c3ccccc3)c(-c3ccccc3)cc2C1)=N\O[C@@H](C)c1cn([C@H](CO)Cc2ccccc2)nn1	-40	10	-2	-8	·	30
CC(C)C(=O)N1CCN(c2ccc([N+](=O)[O-])c(NC(C)c3ccccc3)c2)CC1 (stereo unspecified)	23	17	-1	1	-2	38
OCCN=c1cc(-c2ccccc2)oc2ccc(Cl)cc12	-18	84*	1	-4	5	37
Cc1ccc(C(=O)OCC(=O)Nc2ccccc2Sc2ccccc2)cc1C	-2	62*	-1	-18	1	38
COc1cccc(C2NC(=O)c3ccccc3O2)c1OC (stereo unspecified)	6	-5	2	-1	2	-19
CCCCOC(=O)Nc1nnc(-c2ccccc2OC)s1	-7	-3	0	12	0	83*
O=C(c1ccccc1)c1ccc(OCC(O)CN2CCN(S(=O)(=O)N3CCCCC3)CC2)cc1 (stereo unspecified)	-1	35	-2	2	-4	41
CC1=Nn2c(nnc2-c2n[nH]c3c2CCC3)SC1	-3	5	1	-7	-9	11
O=C(CSc1ccccc1[N+](=O)[O-])NC1CCS(=O)(=O)C1 (stereo unspecified)	8	-3	3	-12	·	-5
